Measurements taken from ChEMBL document CHEMBL1144254, “Synthesis and SAR of novel 4,5-diarylimidazolines as potent P2X7 receptor antagonists” (Bioorg Med Chem Lett, 2005).

These compounds were tested on U373 MG (assay: Inhibitory concentration against YOPRO-1 dye uptake in U373MG cells stably expressing human P2X purinoceptor 7 using fluorescence assay).
Assay type: functional, cell-based, U-373MG ATCC
Procedure, shortened: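 U373 cells stably expressing human P2X7 were grown overnight on collagen-coated plates at 35,000 cells/well. They were then preincubated 20 min at 37°C with increasing compound concentrations, in duplicate, in Mg²⁺/Ca²⁺-free HBSS. YO-PRO-1 iodide and then Bz-ATP were added, followed by 1.5 h at 37°C. Fluorescence was read at 485/530 nm against a no-compound control, and IC50 came from a nonlinear sigmoidal fit; means of duplicates, one or two experiments.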

SMILES	IC50 [nM]
Clc1ccc(CCC2=N[C@H](c3ccccc3)[C@H](c3ccccc3)N2)cc1	> 1000
Fc1cccc(CC2=N[C@H](c3ccccc3)[C@H](c3ccccc3)N2)c1	80
c1ccc([C@H]2C[C@@H]2C2=N[C@H](c3ccccc3)[C@H](c3ccccc3)N2)cc1	> 1000
CC(Cc1ccccc1)C1=N[C@H](c2ccccc2)[C@H](c2ccccc2)N1 (some centres not stated)	570
c1ccc(C(CC2=N[C@H](c3ccccc3)[C@H](c3ccccc3)N2)c2ccccc2)cc1	320
CC(C)(CC1=N[C@H](c2ccccc2)[C@H](c2ccccc2)N1)c1ccccc1	10
Fc1ccccc1CC1=N[C@H](c2ccccc2)[C@H](c2ccccc2)N1	580
Clc1ccc(CC2=N[C@H](c3ccccc3)[C@H](c3ccccc3)N2)cc1	270
Fc1cccc(CCC2=N[C@H](c3ccccc3)[C@H](c3ccccc3)N2)c1	40
c1ccc(CCCC2=N[C@H](c3ccccc3)[C@H](c3ccccc3)N2)cc1	540
Fc1ccccc1CCC1=N[C@H](c2ccccc2)[C@H](c2ccccc2)N1	160
Fc1ccc(CC2=N[C@H](c3ccccc3)[C@H](c3ccccc3)N2)cc1	80
Clc1ccccc1CC1=N[C@H](c2ccccc2)[C@H](c2ccccc2)N1	160
Clc1cccc(CCC2=N[C@H](c3ccccc3)[C@H](c3ccccc3)N2)c1	120
Cc1ccc(CC2=N[C@H](c3ccccc3)[C@H](c3ccccc3)N2)cc1	80
COc1ccc(CCC2=N[C@H](c3ccccc3)[C@H](c3ccccc3)N2)cc1OC	> 3000
c1ccc(CCCCC2=N[C@H](c3ccccc3)[C@H](c3ccccc3)N2)cc1	610
c1ccc(CCC2=N[C@H](c3ccccc3)[C@H](c3ccccc3)N2)cc1	80
COc1ccccc1CCC1=N[C@H](c2ccccc2)[C@H](c2ccccc2)N1	830

SMILES	IC50 [nM]
Clc1ccccc1CCC1=N[C@H](c2ccccc2)[C@H](c2ccccc2)N1	70
Fc1cccc(CC2=N[C@H](c3ccccc3)[C@H](c3ccccc3)N2)c1F	930
Fc1ccc(CCC2=N[C@H](c3ccccc3)[C@H](c3ccccc3)N2)cc1F	120
FC(F)(F)c1ccc(CC2=N[C@H](c3ccccc3)[C@H](c3ccccc3)N2)cc1	400
COc1cccc(CC2=N[C@H](c3ccccc3)[C@H](c3ccccc3)N2)c1OC	> 3000
c1ccc(C2=N[C@@H](c3ccccc3)[C@@H](c3ccccc3)N2)cc1	3800
Clc1cccc(CC2=N[C@H](c3ccccc3)[C@H](c3ccccc3)N2)c1	30
Clc1ccc(CCC2=N[C@H](c3ccccc3)[C@H](c3ccccc3)N2)cc1Cl	1400
Fc1ccc(CC2=N[C@H](c3ccccc3)[C@H](c3ccccc3)N2)cc1F	30
c1ccc([C@H]2N=C(C3Cc4ccccc4C3)N[C@H]2c2ccccc2)cc1	50
COc1ccc(CCC2=N[C@H](c3ccccc3)[C@H](c3ccccc3)N2)cc1	> 3000
C[C@@H](CC1=N[C@H](c2ccccc2)[C@H](c2ccccc2)N1)c1ccccc1	30
Fc1ccc(CCC2=N[C@H](c3ccccc3)[C@H](c3ccccc3)N2)cc1	220
Cc1ccccc1CC1=N[C@H](c2ccccc2)[C@H](c2ccccc2)N1	320
c1ccc([C@H]2N=C(CC3Cc4ccccc4C3)N[C@H]2c2ccccc2)cc1	240
Cc1ccc(CCC2=N[C@H](c3ccccc3)[C@H](c3ccccc3)N2)cc1	2190
Cc1ccccc1CCC1=N[C@H](c2ccccc2)[C@H](c2ccccc2)N1	70
C[C@H](C1=N[C@H](c2ccccc2)[C@H](c2ccccc2)N1)c1ccccc1	110
